ChEMBL document CHEMBL1134337, “Behavioral approach to nondyskinetic dopamine antagonists: identification of seroquel” (J Med Chem, 2001)
Blank lines part the entries; values can stand above or below the molecule they belong to.

Experiments:
[1] = Number of animals showing dyskinesias was determined in haloperidol sensitized 11 cebus monkeys after (po) administration of 40 mg/kg; type: functional
In short: (§1)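 Adult male and female Cebus monkeys sensitized with haloperidol 1 mg/kg po weekly until dyskinetic reactions appeared. Drug given orally (2 mL/kg) in 0.5% w/w hydroxypropylmethylcellulose with 0.1% w/w Tween 80, at least 2 weeks between treatments. Two observers watched continuously for 6–7 h, logging reaction type and severity every 30 min. Score is the number of monkeys with dyskinesias over the number tested.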

[2] = Number of animals showing dyskinesias was determined in haloperidol sensitized 13 cebus monkeys after (po) administration of 10 mg/kg; type: functional; in short: as §1
[3] = Number of animals showing dyskinesias was determined in haloperidol sensitized 13 cebus monkeys after (po) administration of 20 mg/kg; type: functional; in short: as §1
Mus musculus [4] = test: Antagonism of apomorphine induced climbing was determined in female swiss -Webster mice after (ip) administration of 10 mg/kg; type: functional
In short: (§2)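 Female Swiss-Webster mice (about 20 g) were fasted about 24 h, then given test compound or vehicle ip or po (N = 20 per group). Vehicle was 0.5% w/w hydroxypropylmethylcellulose with 0.1% w/w Tween 80 in water. After 30 min, mice received apomorphine HCl 1.25 mg/kg sc. At 13 min, each mouse was watched for 1 min; score was mean of highest and lowest rung of 27. Groups were compared with vehicle by Student's t-test.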

Mus musculus [5] = test: Antagonism of apomorphine induced climbing was determined in female swiss -Webster mice after (ip) administration of 20 mg/kg; type: functional; in short: as §2
Mus musculus [6] = test: Antagonism of apomorphine induced climbing was determined in female swiss -Webster mice after (ip) administration of 40 mg/kg; type: functional; in short: as §2
Mus musculus [7] = test: Antagonism of apomorphine induced climbing was determined in female swiss -Webster mice after (ip) administration of 80 mg/kg; type: functional; in short: as §2
Mus musculus [8] = test: Antagonism of apomorphine induced swimming was determined in female swiss -Wbster mice after (po) administration of 20 mg/kg; type: functional
Mus musculus [9] = test: Antagonism of apomorphine induced swimming was determined in female swiss -Wbster mice after (po) administration of 40 mg/kg; type: functional
Mus musculus [10] = test: Antagonism of apomorphine induced swimming was determined in female swiss -Wbster mice after (po) administration of 80 mg/kg; type: functional
Mus musculus [11] = test: Antagonism of apomorphine induced swimming was determined in female swiss -Webster mice after (po) administration of 10 mg/kg; type: functional
In short: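 Female Swiss-Webster mice (~20 g), food-deprived ~24 h, N = 20 per group; oral dosing in 0.5% w/w hydroxypropylmethylcellulose with 0.1% w/w Tween 80 in water. Apomorphine given; mice placed in a circular tank (5.5 cm water, room temperature) with marks 180° apart. Each 180° swim counted, observed via overhead mirrors; group score derived from swim counts.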

[12] = Number of animals showing dyskinesias was determined in haloperidol sensitized 5 cebus monkeys after (po) administration of 20 mg/kg; 5/5; type: functional
In short: (§3)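 Adult female and male Cebus monkeys sensitized with oral haloperidol 1 mg/kg once per week until dyskinetic reactions occurred. Test drug given orally (2 mL/kg) in 0.5% w/w hydroxypropylmethylcellulose with 0.1% w/w Tween 80 in distilled water, at least 2 weeks between treatments. Two observers watched continuously for 6-7 h, recording reaction type and severity every 30 min. Score is monkeys with dyskinesias/monkeys tested.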

[13] = Number of animals showing dyskinesias was determined in haloperidol sensitized 5 cebus monkeys after (po) administration of 5 mg/kg; type: functional; in short: as §3
D(2) dopamine receptor = D(2) dopamine receptor (Rattus norvegicus, UniProt P61169); test: Inhibition of spiropiperidone binding at dopamine receptor D2 of rat.
D(2) dopamine receptor, sequence (P61169 whole entry): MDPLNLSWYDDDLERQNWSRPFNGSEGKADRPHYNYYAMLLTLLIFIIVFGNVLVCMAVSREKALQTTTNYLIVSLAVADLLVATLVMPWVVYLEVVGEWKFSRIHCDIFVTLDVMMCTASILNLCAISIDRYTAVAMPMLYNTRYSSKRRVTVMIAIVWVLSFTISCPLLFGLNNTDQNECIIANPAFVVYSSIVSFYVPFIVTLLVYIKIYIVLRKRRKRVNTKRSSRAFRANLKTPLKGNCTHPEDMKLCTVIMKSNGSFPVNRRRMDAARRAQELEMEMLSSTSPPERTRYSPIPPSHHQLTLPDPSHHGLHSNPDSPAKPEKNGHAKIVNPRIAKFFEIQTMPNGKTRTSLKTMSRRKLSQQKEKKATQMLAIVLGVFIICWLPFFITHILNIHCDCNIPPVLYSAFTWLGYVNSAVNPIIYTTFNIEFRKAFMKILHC

Mus musculus [14] = test: Antagonism of apomorphine induced climbing was determined in female swiss -Webster mice after (ip) administration of 5 mg/kg; type: functional; in short: as §2
Mus musculus [15] = test: Antagonism of apomorphine induced swimming was determined in female swiss -Webster mice after (ip) administration of 10 mg/kg; type: functional
Mus musculus [16] = test: Antagonism of apomorphine induced swimming was determined in female swiss -Webster mice after (ip) administration of 20 mg/kg; type: functional
Mus musculus [17] = test: Antagonism of apomorphine induced swimming was determined in female swiss -Webster mice after (ip) administration of 40 mg/kg; type: functional
Mus musculus [18] = test: Antagonism of apomorphine induced swimming was determined in female swiss -Webster mice after (ip) administration of 5 mg/kg; type: functional
Mus musculus [19] = test: Antagonism of apomorphine induced climbing was determined in female swiss -Wbster mice after (ip) administration of 10 mg/kg; type: functional; in short: as §2
Mus musculus [20] = test: Antagonism of apomorphine induced climbing was determined in female swiss -Wbster mice after (ip) administration of 20 mg/kg; type: functional; in short: as §2
Mus musculus [21] = test: Antagonism of apomorphine induced climbing was determined in female swiss -Wbster mice after (ip) administration of 40 mg/kg; type: functional; in short: as §2
Mus musculus [22] = test: Antagonism of apomorphine induced climbing was determined in female swiss -Wbster mice after (ip) administration of 80 mg/kg; type: functional; in short: as §2
Mus musculus [23] = test: Antagonism of apomorphine induced swimming was determined in female swiss -Webster mice after (po) administration of 20 mg/kg; type: functional
Mus musculus [24] = test: Antagonism of apomorphine induced swimming was determined in female swiss -Webster mice after (po) administration of 40 mg/kg; type: functional
Mus musculus [25] = test: Antagonism of apomorphine induced swimming was determined in female swiss -Webster mice after (po) administration of 80 mg/kg; type: functional
[26] = Number of animals showing dyskinesias was determined in haloperidol sensitized 12 cebus monkeys after (po) administration of 20 mg/kg; type: functional
In short: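 Adult male and female Cebus monkeys were sensitized with haloperidol 1 mg/kg po weekly until dyskinesias appeared. Test drug was given po (2 mL/kg) in HPMC/Tween 80 vehicle, with at least 2 weeks between treatments. Two observers watched continuously for 6-7 h, recording reaction type and severity every 30 min. Result is number of monkeys showing dyskinesias over number tested.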

[27] = Number of animals showing dyskinesias was determined in haloperidol sensitized 2 cebus monkeys after (po) administration of 40 mg/kg; type: functional; in short: as §3
[28] = Number of animals showing dyskinesias was determined in haloperidol sensitized 5 cebus monkeys after (po) administration of 10 mg/kg; type: functional; in short: as §3
Mus musculus [29] = test: Antagonism of apomorphine induced climbing was determined in female swiss -Wbster mice after (po) administration of 80 mg/kg; type: functional; in short: as §2
Mus musculus [30] = test: Antagonism of apomorphine induced swimming was determined in female swiss -Wbster mice after (ip) administration of 10 mg/kg; type: functional
Mus musculus [31] = test: Antagonism of apomorphine induced swimming was determined in female swiss -Wbster mice after (ip) administration of 20 mg/kg; type: functional
Mus musculus [32] = test: Antagonism of apomorphine induced swimming was determined in female swiss -Wbster mice after (ip) administration of 40 mg/kg; type: functional
Mus musculus [33] = test: Antagonism of apomorphine induced swimming was determined in female swiss -Wbster mice after (ip) administration of 80 mg/kg; type: functional
[34] = Number of animals showing dyskinesias was determined in haloperidol sensitized 9 cebus monkeys after (po) administration of 80 mg/kg; type: functional; in short: as §3
[35] = biological target: D(2) dopamine receptor (Rattus norvegicus) (UniProt P61169); test: Binding affinity at dopamine receptor D2 from rat by spiropiperidone displacement.
D(2) dopamine receptor (Rattus norvegicus), sequence (P61169 whole entry): as above
In short: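 D2 receptor binding was read as % displacement of spiropiperidone, with test compound at 1000 nM unless stated otherwise. IC50 values used at least five concentrations per compound in triplicate. Each value is the mean of two replicate experiments differing by 5% or less.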

Mus musculus [36] = test: Antagonism of apomorphine induced climbing was determined in female swiss -Wbster mice after (po) administration of 20 mg/kg; type: functional; in short: as §2
Mus musculus [37] = test: Antagonism of apomorphine induced climbing was determined in female swiss -Wbster mice after (po) administration of 40 mg/kg; type: functional; in short: as §2
[38] = Number of animals showing dyskinesias was determined in haloperidol sensitized 3 cebus monkeys after (po) administration of 20 mg/kg; type: functional; in short: as §3

SMILES: CN1CCN(C2=Nc3cc(Cl)ccc3Nc3ccccc32)CC1 [CLOZAPINE]
No of monkeys [1]: 0 | No of monkeys [2]: 0 | No of monkeys [3]: 0 | Activity (Mus musculus [4]): 23 | Activity (Mus musculus [5]): 19 | Activity (Mus musculus [6]): >5 | Activity (Mus musculus [7]): >0 | Activity (Mus musculus [8]): 3 | Activity (Mus musculus [9]): >13 | Activity (Mus musculus [10]): >15 | Activity (Mus musculus [11]): 4

SMILES: CN1CCN(C2=Nc3ccc(F)cc3Sc3ccccc32)CC1
IC50 (D(2) dopamine receptor): 0.963 µM | Activity (Mus musculus [19]): 18 | Activity (Mus musculus [20]): 13 | Activity (Mus musculus [21]): 5 | Activity (Mus musculus [22]): 1 | Activity (Mus musculus [11]): 1 | Activity (Mus musculus [23]): 2 | Activity (Mus musculus [24]): 3 | Activity (Mus musculus [25]): 9

SMILES: OCCOCCN1CCN(C2=Nc3ccc(F)cc3Sc3ccccc32)CC1
No of monkeys [26]: 3 | No of monkeys [27]: 0 | No of monkeys [28]: 1 | IC50 (D(2) dopamine receptor): 0.56 µM | Activity (Mus musculus [19]): 14 | Activity (Mus musculus [20]): 9 | Activity (Mus musculus [21]): 8 | Activity (Mus musculus [22]): 2 | Activity (Mus musculus [29]): 23 | Activity (Mus musculus [30]): 1 | Activity (Mus musculus [31]): 1 | Activity (Mus musculus [32]): 8 | Activity (Mus musculus [33]): 18 | Activity (Mus musculus [10]): 2

The next lines start with results.

IC50 (D(2) dopamine receptor): 0.293 µM
SMILES: COCC(CCN1CCN(C2=Nc3ccccc3Sc3ccccc32)CC1)OC (configuration not stated)
No of monkeys [12]: 5 | No of monkeys [13]: 0 | Activity (Mus musculus [4]): 5 | Activity (Mus musculus [5]): 0 | Activity (Mus musculus [6]): 0 | Activity (Mus musculus [14]): 21 | Activity (Mus musculus [15]): 8 | Activity (Mus musculus [16]): 20 | Activity (Mus musculus [17]): 32 | Activity (Mus musculus [18]): 2

% displacement of spiropiperidone [35]: 22%
SMILES: OCCOCCN1CCN(C2=Nc3ccccc3Cc3ccccc32)CC1
No of monkeys [34]: 0 | Activity (Mus musculus [20]): 21 | Activity (Mus musculus [21]): 17 | Activity (Mus musculus [22]): 2 | Activity (Mus musculus [36]): 24 | Activity (Mus musculus [37]): 17 | Activity (Mus musculus [29]): 10 | Activity (Mus musculus [8]): 1 | Activity (Mus musculus [9]): 1 | Activity (Mus musculus [10]): 3

% displacement of spiropiperidone [35]: 54%
SMILES: OCCOCCN1CCN(C2=Nc3cc(Cl)ccc3Oc3ccccc32)CC1
Activity (Mus musculus [20]): 17 | Activity (Mus musculus [21]): 0 | Activity (Mus musculus [8]): 2 | Activity (Mus musculus [9]): 4 | No of monkeys [38]: 2
